Data set [1] addresses T1, Choline O-acetyltransferase (Rattus norvegicus) (UniProt P32738).
T1 sequence (whole entry): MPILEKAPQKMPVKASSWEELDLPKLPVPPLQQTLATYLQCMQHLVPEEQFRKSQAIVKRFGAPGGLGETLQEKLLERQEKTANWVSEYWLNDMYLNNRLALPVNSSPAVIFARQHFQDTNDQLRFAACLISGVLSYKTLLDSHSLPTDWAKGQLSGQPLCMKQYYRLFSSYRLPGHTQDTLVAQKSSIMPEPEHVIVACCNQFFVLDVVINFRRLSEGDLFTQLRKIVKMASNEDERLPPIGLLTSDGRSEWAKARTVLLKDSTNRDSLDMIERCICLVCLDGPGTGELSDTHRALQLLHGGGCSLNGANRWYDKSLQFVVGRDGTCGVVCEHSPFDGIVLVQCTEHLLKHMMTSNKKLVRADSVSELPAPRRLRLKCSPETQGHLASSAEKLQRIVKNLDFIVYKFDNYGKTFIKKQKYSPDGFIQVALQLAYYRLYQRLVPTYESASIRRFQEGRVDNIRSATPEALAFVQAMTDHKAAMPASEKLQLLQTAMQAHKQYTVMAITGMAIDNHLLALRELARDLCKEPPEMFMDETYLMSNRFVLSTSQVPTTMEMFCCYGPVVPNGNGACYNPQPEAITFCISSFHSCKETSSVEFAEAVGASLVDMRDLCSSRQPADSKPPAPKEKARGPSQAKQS
Nature of the data set: Induction of ChAT activity in rat forebrain cells at 1 ug/mL relative to control. In kind it is cell-based. The method in brief: (§1)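 Basal forebrain from E17–19 rat embryos, papain-dissociated, plated at 1 × 10^6 cells/well in DMEM/F12 with 5% FBS and 5% horse serum. After 7 days of preculture, cells were exposed for 3 days. Lysate (1% Triton X-100, pH 6.8 Tris) was incubated with 25 µM [14C]acetyl-CoA and 8 mM choline with eserine for 1 h at 37 °C. Extracted [14C]ACh was counted. Results are % of control, n = 3.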

The target of data set [2] is T1, Choline O-acetyltransferase (Rattus norvegicus). Nature of the data set: Induction of ChAT activity in rat forebrain cells at 0.1 ug/mL relative to control. In kind it is cell-based. The method in brief: as §1
For data set [3], the target named is T2, Choline O-acetyltransferase (Mus musculus) (UniProt Q03059).
T2 sequence (whole entry): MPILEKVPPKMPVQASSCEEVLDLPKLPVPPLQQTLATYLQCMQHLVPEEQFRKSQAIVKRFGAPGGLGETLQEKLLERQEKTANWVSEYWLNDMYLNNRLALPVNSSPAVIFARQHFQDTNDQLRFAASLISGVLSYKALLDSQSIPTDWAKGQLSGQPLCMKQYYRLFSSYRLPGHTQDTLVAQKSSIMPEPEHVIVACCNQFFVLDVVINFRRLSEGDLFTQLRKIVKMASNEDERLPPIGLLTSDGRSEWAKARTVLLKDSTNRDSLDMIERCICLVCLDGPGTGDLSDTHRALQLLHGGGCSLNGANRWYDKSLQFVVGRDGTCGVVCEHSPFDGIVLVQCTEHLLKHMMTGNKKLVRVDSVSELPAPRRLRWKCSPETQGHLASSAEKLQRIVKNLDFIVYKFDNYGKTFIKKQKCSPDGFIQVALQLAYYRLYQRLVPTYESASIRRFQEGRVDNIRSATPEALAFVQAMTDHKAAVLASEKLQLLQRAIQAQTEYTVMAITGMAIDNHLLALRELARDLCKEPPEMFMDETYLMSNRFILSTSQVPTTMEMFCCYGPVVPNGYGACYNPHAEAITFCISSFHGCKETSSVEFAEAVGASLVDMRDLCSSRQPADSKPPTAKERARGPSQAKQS
Nature of the data set: Induction of ChAT activity in mouse SN49 cultured cells at 1 ug/mL after 3 days relative to control. The data set is classed as cell-based. The method in brief: (§2)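 Mouse septal SN49 hybrid cells were grown in DMEM with 10% FBS and plated at 2 × 10^5 cells/well. After 24 h at 37 °C, compound was added for a further 48 h. ChAT was measured in Triton lysates as [14C]acetylcholine formed from 25 µM [14C]acetyl-CoA and 8 mM choline chloride (0.1 mM eserine, 37 °C, 1 h) by scintillation counting. Results are % of control, n = 3, with Dunnett test.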

Data set [4] can be described thus: Cytotoxicity against rat basal forebrain cells at 10 ug/mL.
Data set [5] addresses T1, Choline O-acetyltransferase (Rattus norvegicus). Nature of the data set: Induction of ChAT activity in rat forebrain cultured cells at 0.1 ug/mL after 3 days relative to control. The data set is classed as cell-based. The method in brief:
as §1

Data set [6] has as its target T2, Choline O-acetyltransferase (Mus musculus). Nature of the data set: Induction of ChAT activity in mouse SN49 cultured cells at 0.1 ug/mL after 3 days relative to control. In kind it is cell-based. The method in brief: as §2
For data set [7], the species on record is Rattus norvegicus. Nature of the data set: Induction of ChAT mRNA expression in rat forebrain cells at 0.1 ug/mL after 6 hrs by RT-PCR method. The data set is classed as functional, cell-based. In short, it runs like this:
(§3)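 Cultured rat embryo basal forebrain cells were exposed for 6 h. ChAT mRNA was assessed by RT-PCR, and ethidium bromide-stained products were quantified by optical scanning as relative intensities.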

The target of data set [8] is T2, Choline O-acetyltransferase (Mus musculus). Nature of the data set: Induction of ChAT activity in mouse SN49 cultured cells at 10 ug/mL after 3 days relative to control. The data set is classed as cell-based. The method in brief: as §2
In data set [9] the target is T1, Choline O-acetyltransferase (Rattus norvegicus). Nature of the data set: Induction of ChAT activity in rat forebrain cultured cells at 10 ug/mL after 3 days relative to control. In kind it is cell-based. The method in brief: as §1
For data set [10] the target is unchanged. Nature of the data set: Induction of ChAT activity in rat forebrain cultured cells at 1 ug/mL after 3 days relative to control. The data set is classed as cell-based. The method in brief: as §1
The species named for data set [11] is Rattus norvegicus. Nature of the data set: Induction of ChAT mRNA expression in rat forebrain cells at 1 ug/mL after 6 hrs by RT-PCR method. The data set is classed as functional, cell-based. The method in brief: as §3
Data set [12] can be described thus: Cytotoxicity against rat forebrain cells at 10 ug/mL. In kind it is cell-based.
The target in data set [13] is T2, Choline O-acetyltransferase (Mus musculus). Nature of the data set: Induction of ChAT activity in mouse SN49 cultured cells at 0.01 ug/mL after 3 days relative to control. The data set is classed as cell-based. In short, it runs like this:
as §2

Data set [14] addresses T1, Choline O-acetyltransferase (Rattus norvegicus). Nature of the data set: Induction of ChAT activity in rat forebrain cultured cells at 0.01 ug/mL after 3 days relative to control. In kind it is cell-based. The method in brief: as §1

Calls of active or inactive are those of the source. The calls are words filed in the database; no cut-off is given here.

Take `C=C1CC[C@@H]2O[C@]2(COC(C)=O)C[C@H]2O[C@@]23[C@H](C(C)(C)O)CC[C@@]3(C)[C@H](OC(C)=O)C1`: the Activity in [1] was 161%; in data set [2] it was 11.5%.

As for `C=C1CC[C@@H]2O[C@]2(CO)C[C@H]2O[C@@]23[C@H](C(C)(C)O)CC[C@@]3(C)CC1` [STOLONIDIOL], the Activity in data set [3] was 145%; in data set [4] it was “Toxic”; in [5] it was 178%; in data set [6], 142%; in data set [8], 92.7%; in [9], 38.2%. Besides, the Activity is 139% in data set [10]; 231% in data set [1]; “Toxic” in data set [12]; 127% in data set [2]; 146% in [13]; 130% in [14]. Further, the outcome in the data set listed under Rattus norvegicus [7] and in the data set listed under Rattus norvegicus [11] was Active.

With `C=C1CC[C@@H]2O[C@]2(COC(=O)CCC)C[C@H]2O[C@@]23[C@H](C(C)(C)O)CC[C@@]3(C)CC1`, the Activity was determined as 179% in data set [1] and 118% in data set [2].

For `C=C1CC[C@@H]2O[C@]2(COC(=O)CCCCCCCCCCC)C[C@H]2O[C@@]23[C@H](C(C)(C)O)CC[C@@]3(C)CC1`, the Activity is 143% in data set [1] and 108% in data set [2].

In the case of `C=C1CC[C@@H](OC)[C@@](O)(CO)C[C@H]2O[C@@]23[C@H](C(C)(C)O)CC[C@@]3(C)CC1`, the results for the Activity in [1] and in data set [2] were 92.3% and 89.2%, respectively.

For `C=C1CC[C@@H](Cl)[C@@](O)(COC(=O)c2ccc(Br)cc2)C[C@H]2O[C@@]23[C@H](C(C)(C)O)CC[C@@]3(C)CC1`, the Activity in data set [1] is 95.3%; in data set [2], 96.7%.

Consider `C=C1CC[C@@H]2O[C@]2(COC(=O)CCCCC)C[C@H]2O[C@@]23[C@H](C(C)(C)O)CC[C@@]3(C)CC1`, for which the Activity in [1] came out at 164%; in data set [2], 139%.

Consider `C=C1CC[C@@H]2O[C@]2(COC(C)=O)C[C@H]2O[C@@]23[C@H](C(C)(C)O)CC[C@@]3(C)CC1`, for which the Activity in data set [1] turned out to be 210%; in [2], 89.2%.

Regarding `COC1(OC)CC[C@@H]2O[C@]2(CO)C[C@H]2O[C@@]23[C@H](C(C)(C)O)CC[C@@]3(C)CC1`, the Activity in data set [1] is 104%; in [2], 109%.

For the compound `C=C1CC[C@@H]2O[C@]2(COC(=O)c2ccccc2)C[C@H]2O[C@@]23[C@H](C(C)(C)O)CC[C@@]3(C)CC1`, the Activity in data set [1] was 173%; in [2], 116%.

In the case of `C=C1CC/C=C(/CO)C/C=C2\[C@H](C(C)(C)O)CC[C@@]2(C)CC1`, the results for the Activity in data set [1] and in data set [2] were 122% and 109%, respectively.

As to `C=C1CC[C@@H]2O[C@]2(COC(=O)CCCCCCCCCCCCC)C[C@H]2O[C@@]23[C@H](C(C)(C)O)CC[C@@]3(C)CC1`, the Activity in data set [1] is 174%; in [2] it was 97.6%.

For the origin of these results see ChEMBL document CHEMBL1154557, “Induction of choline acetyltransferase activity in cholinergic neurons by stolonidiol: structure-activity relationship” (J Nat Prod, 2000).
